Laboratory results published in ChEMBL document CHEMBL4049426, “Identification of the Clinical Candidate (R)-(1-(4-Fluorophenyl)-6-((1-methyl-1H-pyrazol-4-yl)sulfonyl)-4,4a,5,6,7,8-hexahydro-1H-pyrazolo[3,4-g]isoquinolin-4a-yl)(4-(trifluoromethyl)pyridin-2-yl)methanone (CORT125134): A Selective Glucocorticoid Receptor (GR) Antagonist” (J Med Chem, 2017).

Experiments:
[1] = Cmax in Sprague-Dawley CD-1 rat plasma at 3 mg/kg, po administered as cassette dose via gavage measured up to 24 hrs by LC/MS analysis; type: ADME, organism-based; set-up: dose 3 mg/kg, route oral
How it was run: (§1)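 Three male Sprague Dawley CD-1 rats (220-250g) with jugular vein catheters; three test compounds plus a reference dosed together by oral gavage, 3mg/kg each, in DMSO:0.5% methylcellulose 10:90 (0.6mg/mL per compound), 5mL/kg. Plasma sampled pre-dose and at 0.25, 0.5, 1, 2, 4, 6, 8, 24 h; LC/MS.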

Glucocorticoid receptor [2] = target: T1, Glucocorticoid receptor (Homo sapiens, UniProt P04150); test: Displacement of fluormone GS Red from human glucocorticoid receptor after 4 hrs by fluorescence polarization assay
T1 sequence (P04150 whole entry): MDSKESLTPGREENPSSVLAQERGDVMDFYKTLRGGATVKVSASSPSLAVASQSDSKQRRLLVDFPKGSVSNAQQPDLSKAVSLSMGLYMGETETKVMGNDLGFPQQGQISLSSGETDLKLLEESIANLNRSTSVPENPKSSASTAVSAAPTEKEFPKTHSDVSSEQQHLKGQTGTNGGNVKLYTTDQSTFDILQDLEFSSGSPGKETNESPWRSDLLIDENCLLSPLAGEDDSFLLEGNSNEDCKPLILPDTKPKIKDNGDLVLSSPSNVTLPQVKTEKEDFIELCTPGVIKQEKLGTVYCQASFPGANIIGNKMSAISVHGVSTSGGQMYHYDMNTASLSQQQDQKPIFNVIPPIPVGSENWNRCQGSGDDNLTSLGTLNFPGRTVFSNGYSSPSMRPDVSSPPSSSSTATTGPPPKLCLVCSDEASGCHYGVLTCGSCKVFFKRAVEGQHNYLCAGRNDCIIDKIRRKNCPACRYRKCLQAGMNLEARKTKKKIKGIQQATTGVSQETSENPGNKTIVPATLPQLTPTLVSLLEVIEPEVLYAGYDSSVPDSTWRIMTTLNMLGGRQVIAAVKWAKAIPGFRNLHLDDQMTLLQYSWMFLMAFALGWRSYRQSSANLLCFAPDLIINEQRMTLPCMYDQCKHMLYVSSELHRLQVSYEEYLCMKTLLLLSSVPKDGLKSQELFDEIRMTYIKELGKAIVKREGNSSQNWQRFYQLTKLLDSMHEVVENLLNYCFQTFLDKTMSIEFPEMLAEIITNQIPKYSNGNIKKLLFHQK

Glucocorticoid receptor [3] = target: T1, Glucocorticoid receptor; test: Antagonist activity at glucocorticoid receptor in human HepG2 cells assessed as inhibition of dexamethasone-induced tyrosine amino transferase activity preincubated for 30 mins followed by dexamethasone addition measured after 20 hrs; type: cell-based
[4] = AUC in Sprague-Dawley CD-1 rat plasma at 3 mg/kg, po administered as cassette dose via gavage measured up to 24 hrs by LC/MS analysis; type: ADME, organism-based; set-up: time < 24 hr, dose 3 mg/kg, route oral; how it was run: as §1

SMILES	Cmax [1] [ng/mL]	Ki (Glucocorticoid receptor [2]) [nM]	Ki (Glucocorticoid receptor [3]) [nM]	AUC at 24 h [4] [ng·h/mL]
Cc1ccnc(C(=O)[C@]23Cc4cnn(-c5ccc(F)cc5)c4C=C2CCN(S(=O)(=O)c2ccc(C(F)(F)F)c(F)c2)C3)c1	48	0.42	7.5	173
O=C(c1nccs1)[C@]12Cc3cnn(-c4ccc(F)cc4)c3C=C1CCN(S(=O)(=O)c1ccc(F)c(F)c1)C2		0.23	37	
Cc1csc(C(=O)[C@]23Cc4cnn(-c5ccc(F)cc5)c4C=C2CCN(S(=O)(=O)c2cccc(C(F)(F)F)c2)C3)n1		0.88	63	
Cc1c(S(=O)(=O)N2CCC3=Cc4c(cnn4-c4ccc(F)cc4)C[C@]3(C(=O)c3cc(C(F)(F)F)ccn3)C2)cnn1C	110		12	283
Cn1cc(S(=O)(=O)N2CC[C@H]3Cc4c(cnn4-c4ccc(F)cc4)C[C@]3(C(=O)c3cc(C(F)(F)F)ccn3)C2)nn1			60	
N#Cc1cccc(S(=O)(=O)N2CCC3=Cc4c(cnn4-c4ccc(F)cc4)C[C@]3(C(=O)c3ccccn3)C2)c1	140			239
Cn1cc(S(=O)(=O)N2CCC3=Cc4c(cnn4-c4ccc(F)cc4)C[C@]3(C(=O)c3cc(C(F)(F)F)ccn3)C2)nn1	91.5		9.7	450
O=C(c1ccccn1)[C@]12Cc3cnn(-c4ccc(F)cc4)c3C=C1CCN(S(=O)(=O)c1ccc(C(F)(F)F)c(F)c1)C2	125			726
Cn1nncc1S(=O)(=O)N1CCC2=Cc3c(cnn3-c3ccc(F)cc3)C[C@]2(C(=O)c2cc(C(F)(F)F)ccn2)C1			31	
Cc1ccnc(C(=O)[C@]23Cc4cnn(-c5ccc(F)cc5)c4C=C2CCN(S(=O)(=O)c2cc(F)cc(F)c2)C3)c1		0.14	4.3	
Cc1ccnc(C(=O)[C@]23Cc4cnn(-c5ccc(F)cc5)c4C=C2CCN(S(=O)(=O)c2cccc(C(F)(F)F)c2)C3)c1		0.21	5.1	
Cc1ccnc(C(=O)[C@]23Cc4cnn(-c5ccc(F)cc5)c4C=C2CCN(S(=O)(=O)c2ccc(F)c(F)c2)C3)c1	113	0.14	5.7	421
Cn1nncc1S(=O)(=O)N1CC[C@H]2Cc3c(cnn3-c3ccc(F)cc3)C[C@]2(C(=O)c2cc(C(F)(F)F)ccn2)C1			120	
O=C(c1nccs1)[C@]12Cc3cnn(-c4ccc(F)cc4)c3C=C1CCN(S(=O)(=O)c1ccc(Cl)c(Cl)c1)C2	197	0.59	16	1220
N#Cc1cccc(S(=O)(=O)N2CCC3=Cc4c(cnn4-c4ccc(F)cc4)C[C@]3(C(=O)c3cc(C(F)(F)F)ccn3)C2)c1	20	0.32	4.8	49
Cc1cccc(S(=O)(=O)N2CCC3=Cc4c(cnn4-c4ccc(F)cc4)C[C@]3(C(=O)c3cc(C)ccn3)C2)c1	11	0.08	3.3	44
O=C(c1ccccn1)[C@]12Cc3cnn(-c4ccc(F)cc4)c3C=C1CCN(S(=O)(=O)c1ccc(F)c(F)c1)C2	215			974
Cc1cnc(C(=O)[C@]23Cc4cnn(-c5ccc(F)cc5)c4C=C2CCN(S(=O)(=O)c2ccc(Cl)c(Cl)c2)C3)s1	30	0.32	7.4	135
Cn1cc(S(=O)(=O)N2CC[C@H]3Cc4c(cnn4-c4ccc(F)cc4)C[C@]3(C(=O)c3cc(C(F)(F)F)ccn3)C2)cn1			34	
CCn1nccc1S(=O)(=O)N1CC[C@H]2Cc3c(cnn3-c3ccc(F)cc3)C[C@]2(C(=O)c2cc(C(F)(F)F)ccn2)C1			68	
